# Assay results published in ChEMBL document CHEMBL3576786, “Discovery of target based novel pyrrolyl phenoxy derivatives as antimycobacterial agents: an in silico approach” (Eur J Med Chem, 2015).
# What was measured:
# [1] = system: Mycobacterium tuberculosis; assay: Antimycobacterial activity against Mycobacterium tuberculosis H37Rv assessed as inhibition of bacterial growth after 5 days by Microplate Alamar Blue Assay; assay type: functional; details: 120 h
# Vero = assay: Cytotoxicity against African green monkey Vero cells assessed as inhibition of cell proliferation by MTT assay; assay type: cell-based; details: Chlorocebus sabaeus
# Summary of the method: (§1)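 MTT read-out; IC50 taken as the concentration giving a 50% drop in optical density of treated cells relative to untreated cells.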
# A549 = assay: Cytotoxicity against human A549 assessed as inhibition of cell proliferation by MTT assay; assay type: cell-based; summary of the method: as §1
Structure (SMILES),MIC [1] [µg/mL],IC50 (Vero) [µM],IC50 (A549) [µM]
O=Cc1ccc(OCCOc2ccc(-n3cccc3)cc2)cc1,12.5,,
N#Cc1ccc(OCCOc2ccc(-n3cccc3)cc2)cc1,6.25,,
Oc1cc(OCCOc2ccc(-n3cccc3)cc2)ccc1Cl,6.25,,
Cc1ccc(OCCCOc2ccc(-n3cccc3)cc2)cc1,12.5,,
COc1cc(C=O)ccc1OCCOc1ccc(-n2cccc2)cc1,6.25,,
Cc1cc(C)cc(OCCOc2ccc(-n3cccc3)cc2)c1,50,,
Brc1ccccc1OCCOc1ccc(-n2cccc2)cc1,25,,
NNC(=O)c1ccncc1 [ISONIAZID],0.25,> 450,> 450
Nc1ccccc1OCCCOc1ccc(-n2cccc2)cc1,100,,
Brc1cccc(OCCCOc2ccc(-n3cccc3)cc2)c1,25,,
Oc1cc(O)cc(OCCOc2ccc(-n3cccc3)cc2)c1,3.12,231,237
Nc1ccccc1OCCOc1ccc(-n2cccc2)cc1,100,,
Clc1ccccc1OCCCOc1ccc(-n2cccc2)cc1,25,,
Nc1cccc(OCCCOc2ccc(-n3cccc3)cc2)c1,100,,
Oc1ccccc1OCCOc1ccc(-n2cccc2)cc1,12.5,,
c1ccc2c(OCCCOc3ccc(-n4cccc4)cc3)cccc2c1,1.6,240,243
O=[N+]([O-])c1ccc(OCCCOc2ccc(-n3cccc3)cc2)c([N+](=O)[O-])c1,100,,
CCOc1cc(C=O)ccc1OCCOc1ccc(-n2cccc2)cc1,3.12,211,217
Brc1ccc(OCCOc2ccc(-n3cccc3)cc2)cc1,12.5,,
CCOc1cc(C=O)ccc1OCCCOc1ccc(-n2cccc2)cc1,3.12,215,223
Oc1ccccc1OCCCOc1ccc(-n2cccc2)cc1,12.5,,
Cc1ccc(OCCCOc2ccc(-n3cccc3)cc2)c(C)c1,25,,
O=Cc1ccc(OCCCOc2ccc(-n3cccc3)cc2)cc1,12.5,,

Structure (SMILES),MIC [1] [µg/mL],IC50 (Vero) [µM],IC50 (A549) [µM]
c1ccc(OCCOc2ccc(-n3cccc3)cc2)cc1,50,,
Oc1cc(Cl)ccc1Oc1ccc(Cl)cc1Cl [TRICLOSAN],10,,
c1ccc2cc(OCCOc3ccc(-n4cccc4)cc3)ccc2c1,3.12,231,233
Clc1ccc(OCCOc2ccc(-n3cccc3)cc2)cc1,12.5,,
Cc1ccccc1OCCOc1ccc(-n2cccc2)cc1,25,,
Cc1ccc(OCCOc2ccc(-n3cccc3)cc2)cc1,25,,
Fc1ccc(OCCCOc2ccc(-n3cccc3)cc2)cc1,6.25,,
Oc1ccc(OCCCOc2ccc(-n3cccc3)cc2)cc1,12.5,,
Cc1ccc(OCCOc2ccc(-n3cccc3)cc2)c(C)c1,12.5,,
c1ccc2cc(OCCCOc3ccc(-n4cccc4)cc3)ccc2c1,3.12,238,235
Oc1cccc(OCCOc2ccc(-n3cccc3)cc2)c1,6.25,,
Nc1cccc(OCCOc2ccc(-n3cccc3)cc2)c1,100,,
Clc1cccc(OCCCOc2ccc(-n3cccc3)cc2)c1,50,,
N#Cc1ccc(OCCCOc2ccc(-n3cccc3)cc2)cc1,6.25,,
Clc1cccc(OCCOc2ccc(-n3cccc3)cc2)c1,25,,
Ic1ccc(OCCOc2ccc(-n3cccc3)cc2)cc1,12.5,,
Clc1ccc(OCCCOc2ccc(-n3cccc3)cc2)cc1,6.25,,
Nc1ccc(OCCCOc2ccc(-n3cccc3)cc2)cc1,50,,
Oc1ccc(OCCOc2ccc(-n3cccc3)cc2)cc1,12.5,,
Nc1ccc(OCCOc2ccc(-n3cccc3)cc2)cc1,100,,
Brc1cccc(OCCOc2ccc(-n3cccc3)cc2)c1,25,,
Brc1ccc(OCCCOc2ccc(-n3cccc3)cc2)cc1,6.25,,
Brc1ccccc1OCCCOc1ccc(-n2cccc2)cc1,25,,

Structure (SMILES),MIC [1] [µg/mL],IC50 (Vero) [µM],IC50 (A549) [µM]
O=[N+]([O-])c1ccc(OCCCOc2ccc(-n3cccc3)cc2)cc1,100,,
COc1cc(C=O)ccc1OCCCOc1ccc(-n2cccc2)cc1,3.12,212,210
Cc1ccc(C)c(OCCOc2ccc(-n3cccc3)cc2)c1,25,,
Oc1cccc(OCCCOc2ccc(-n3cccc3)cc2)c1,12.5,,
O=[N+]([O-])c1ccc(OCCOc2ccc(-n3cccc3)cc2)cc1,50,,
Cc1ccccc1OCCCOc1ccc(-n2cccc2)cc1,25,,
Fc1ccc(OCCOc2ccc(-n3cccc3)cc2)cc1,6.25,,
O=[N+]([O-])c1ccc(OCCOc2ccc(-n3cccc3)cc2)c([N+](=O)[O-])c1,100,,
Cc1cccc(OCCOc2ccc(-n3cccc3)cc2)c1,25,,
Clc1ccccc1OCCOc1ccc(-n2cccc2)cc1,25,,
c1ccn(-c2ccc(OCCCOc3ccc(-n4cccc4)cc3)cc2)c1,6.25,,
Ic1ccc(OCCCOc2ccc(-n3cccc3)cc2)cc1,12.5,,
Oc1cc(OCCCOc2ccc(-n3cccc3)cc2)ccc1Cl,6.25,,
Cc1cc(C)cc(OCCCOc2ccc(-n3cccc3)cc2)c1,25,,
c1ccc(OCCCOc2ccc(-n3cccc3)cc2)cc1,50,,
c1ccc2c(OCCOc3ccc(-n4cccc4)cc3)cccc2c1,3.12,220,215
Cc1cccc(OCCCOc2ccc(-n3cccc3)cc2)c1,25,,
Cc1ccc(C)n1-c1ccc(OCCOc2ccc(-n3cccc3)cc2)cc1,6.25,,
Oc1cc(O)cc(OCCCOc2ccc(-n3cccc3)cc2)c1,3.12,220,227
Cc1ccc(C)n1-c1ccc(OCCCOc2ccc(-n3cccc3)cc2)cc1,3.12,235,237
Cc1ccc(C)c(OCCCOc2ccc(-n3cccc3)cc2)c1,25,,
c1ccn(-c2ccc(OCCOc3ccc(-n4cccc4)cc3)cc2)c1,6.25,,
